High-throughput results (PubChem)
Hits are enriched below; roughly 2.6% of the tested compounds scored in any of these assays.
SENP8 block-1 = inhibitors of human SENP8 protease. AID 2540. inhibition, % at 10 µM. 330,000 tested, 1.2% active. Q96LD8. purified SENP8, Z-RLRGG-aminoluciferin cleavage, luminescence; in the data active means inhibition above about 50%
Target sequence (Q96LD8 whole entry, looked up): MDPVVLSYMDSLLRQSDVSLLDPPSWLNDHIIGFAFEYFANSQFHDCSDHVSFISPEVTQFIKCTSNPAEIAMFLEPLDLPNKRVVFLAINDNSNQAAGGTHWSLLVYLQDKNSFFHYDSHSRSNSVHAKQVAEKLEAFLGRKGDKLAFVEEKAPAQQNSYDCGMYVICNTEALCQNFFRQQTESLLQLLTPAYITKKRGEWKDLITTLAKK
SENP7 inh = blocks the human protease SENP7. inhibition, % at 5 µM. recombinant SENP7, Z-RLRGG-aminoluciferin luminescence, 40 min. 330,000 tested, 1.5% active. AID 434973. Q9BQF6;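 active means inhibition above about 50% at the single test dose, limit read from the data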;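 further: plate controls were DMSO with enzyme for no effect and no enzyme buffer wells for full effect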
Target sequence (Q9BQF6 706-1050 limits assumed): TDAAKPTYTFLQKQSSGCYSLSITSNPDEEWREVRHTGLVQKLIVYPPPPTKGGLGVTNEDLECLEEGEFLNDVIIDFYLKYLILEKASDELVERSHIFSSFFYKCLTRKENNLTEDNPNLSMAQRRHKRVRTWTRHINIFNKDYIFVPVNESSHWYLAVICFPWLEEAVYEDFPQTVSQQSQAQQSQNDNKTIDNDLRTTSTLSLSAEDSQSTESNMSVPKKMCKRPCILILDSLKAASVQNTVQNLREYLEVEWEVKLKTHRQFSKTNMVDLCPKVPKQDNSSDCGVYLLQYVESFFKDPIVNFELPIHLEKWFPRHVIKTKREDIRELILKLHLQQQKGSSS
SENP8 block-2 = blocks human SENP8 cleavage of Nedd8 substrate | inhibition, % at 20 µM | Q96LD8 | 360,000 tested, 0.64% active | recombinant SENP8, Nedd8 substrate fluorescence; in the data active means inhibition mostly above about 40%, no sharp cut-off; inactive means mostly below about 27%
SENP6 inh = SENP6 protease inhibition | Q9GZR1 | Recombinant SENP6 catalytic domain, aminoluciferin luminescence | inhibition, % at 10 µM | 330,000 tested, 1.8% active | AID 2599;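 active means inhibition above about 50% at the single tested dose, limit read from the data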;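 further: plate controls were DMSO wells with enzyme for no effect and DMSO wells lacking enzyme for full effect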
SENP1 inh = blocks the human SENP1 SUMO protease catalytic domain; recombinant SENP1 catalytic domain, CyPet-SUMO1-YPet FRET cleavage; inhibition, % at 10 µM; 360,000 tested, 0.21% active;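 active means inhibition at least 30% at 10 µM, raw YFP signal under a set limit, fluorescence ratio 0.5 to 1.5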;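 further: 0% = enzyme with DMSO and 100% = no enzyme wells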
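Assay system: hSENP1 catalytic domain, recombinant. Amount: SENP1 enzyme, 20 pM final. Schedule: 50 min reaction, RT, dark. Technique: FRET, CFP and YFP emission. Control set: no-enzyme wells low, DMSO-plus-enzyme wells high control.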
Platelet DG rel = platelet dense granule release activity | AID 1663 | human platelet-rich plasma, SFLLRN dense granule ATP release, luminescence | inhibition, %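 (compounds screened at 7.5 µM in platelet-rich plasma)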 | 300,000 tested, 0.22% active;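 active means mean replicate score, as percent of positive control, at or above 50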
SENP8 inh conf = confirmation of human SENP8 protease inhibitors | shares compounds with SENP8 block-2 | purified SENP8, Nedd8-AMC/pro-Nedd8 cleavage fluorescence, 30 min | inhibition, % at 25 µM | 1,400 tested, 15% active | AID 624319; in the data active means inhibition mostly above about 39%, no sharp cut-off; inactive means mostly below about 34%
* = called active by the depositor; / = no result shown.

SMILES | SENP8 block-1 | SENP7 inh | SENP8 block-2 | SENP6 inh | SENP1 inh | Platelet DG rel | SENP8 inh conf
CN(C)c1ccc(NC(=O)CN2CCC(N3CCCCC3)CC2)cc1 | 4 | 1 | 42* | -2 | 1 | 3 | -12
O=C(Cn1c(-c2ccccn2)nc2ccccc21)N/N=C/c1cccnc1 | 4 | 5 | -12 | -5 | -1 | 10 | /
CCOC(=O)c1nn(-c2ccc(OC)cc2)c(=O)c2c(N)scc12 | 3 | -6 | 41* | 25 | 5 | -6 | 53*
CCOc1ccc(S(=O)(=O)N2CCCC(C(=O)NCc3cccnc3)C2)cc1Cl (stereo not given) | -6 | -12 | 7 | -6 | -3 | 10 | /
O=C(NC1CCCCC1)Oc1ccccc1 | -11 | -9 | 40* | -7 | 2 | -15 | 10
COc1ccccc1C(=O)C1CCCN(C(=O)Nc2ccccc2F)C1 (stereo not given) | 1 | 10 | 13 | -28 | 2 | 4 | /
O=C(/C=C/[C@H]1O[C@@H](n2cnc3c(NC(=O)c4ccccc4)ncnc32)[C@H](O)[C@@H]1O)NCC(c1ccccc1)c1ccccc1 | / | / | 26 | / | 2 | / | /
CCOC(=O)C1CCN(S(=O)(=O)c2ccc(-c3cc(C(F)(F)F)n(C)n3)s2)CC1 | -2 | -1 | 52* | -9 | 2 | 3 | 35
Cc1[nH][nH]c(=O)c1C(c1ccc(-c2ccccc2C(=O)O)o1)c1c(C)[nH][nH]c1=O | / | / | 49* | / | 1 | 2 | 38*
O=C(CC(c1ccccc1)c1ccccc1)NCc1cccnc1 | 1 | 0 | 41* | -1 | 2 | 0 | 13
Cc1ccccc1CC(=O)Nc1cc(C(C)(C)C)on1 | 8 | 7 | 7 | 28 | 3 | 2 | /
O=[N+]([O-])c1cccnc1Oc1ccccc1F | 2 | 2 | 5 | -3 | 1 | 4 | /
Cc1ccc(C(=O)N2CCSCC2)cc1 | 2 | 7 | 17 | 1 | 2 | 3 | /
O=C(Cn1c(=O)n(CCC(=O)N2CCc3ccccc3C2)c(=O)c2ccccc21)NCC1CCCO1 (stereo not given) | / | / | 62* | / | -4 | -1 | 16
CC(=O)c1sc(NC(=O)c2cccnc2Cl)nc1C | -5 | 3 | 12 | -11 | 2 | 1 | /
CCCCOc1ccc(/C=N/NC(=S)Nc2cccc(C)c2C)cc1 | 1 | 12 | 40* | 3 | -1 | 0 | 5
COc1cc(C(=O)OCC(=O)c2cc(C)n(CC3CCCO3)c2C)cc(OC)c1C (stereo not given) | 7 | -16 | 0 | -11 | 1 | / | /
O=C(Cc1cccs1)Nc1ccc(F)cc1F | 0 | 7 | -3 | 18 | -4 | -1 | /
C[C@@H]1CN([C@H](C)CO)C(=O)CCCn2nncc2CO[C@H]1CN(C)S(=O)(=O)c1ccccc1 | / | / | 9 | / | -1 | / | /
COc1ccc(OC(=O)c2cccc(S(=O)(=O)N3CC(C)OC(C)C3)c2)cc1 (stereo not given) | -6 | 7 | 12 | -10 | 2 | / | /
CN1CCC2(CC1)N=C(c1ccc(F)cc1)C(=S)N2C(=O)c1ccccc1 | 0 | 2 | 55* | 19 | 0 | 1 | 39*
COc1ccc(NC(=S)NC(NC(=O)c2cccc(C)c2)C(Cl)(Cl)Cl)c([N+](=O)[O-])c1 (stereo not given) | -4 | 0 | 42* | -12 | 3 | / | 8
Cc1ccc(N2C(=O)c3cccc4cccc(c34)C2=O)cc1 | -2 | -8 | -13 | -20 | -1 | -2 | /
COc1ccc(S(N)(=O)=O)cc1C(=O)OCC(=O)NC(C)(C#N)C1CC1 (stereo not given) | 3 | 3 | 11 | 4 | 1 | / | /
Cc1cnc(C(=O)Nc2c(-c3ccccc3)[nH][nH]c2=O)cn1 | / | / | 41* | / | 6 | / | 45*
SMILES | SENP8 block-1 | SENP7 inh | SENP8 block-2 | SENP6 inh | SENP1 inh | Platelet DG rel | SENP8 inh conf
N#Cc1ccc(S(=O)(=O)N2CCCCC2c2cc(C(=O)Nc3cccc4c3CCCC4)no2)cc1 (stereo not given) | / | / | 22 | / | 2 | / | /
Cc1ccccc1C(=O)N1CCN(c2ccc(NC(=O)c3ccc([N+](=O)[O-])o3)cc2)CC1 | 6 | 9 | 39* | -7 | 1 | -3 | 7
Cc1[nH][nH]c(=O)c1C(c1ccc(-c2cccc(Cl)c2)o1)c1c(C)[nH][nH]c1=O | 20 | 10 | 79* | 43 | -2 | 4 | 85*
CC1Cc2ccccc2N1C(=O)c1cc2cccnc2n(C)c1=O (stereo not given) | -1 | 6 | 4 | 6 | 1 | -14 | /
Cc1cccc(C)c1NC(=O)C1(C)CN(S(C)(=O)=O)CC(=O)N1Cc1cccs1 (stereo not given) | / | / | 18 | / | -2 | / | /
CCCCc1c(C)c(C#N)c2[nH]c3ccccc3n2c1=O | 22 | 32 | -413 | 14 | -2 | -24 | /
CC1CCCN(c2cc(N(C)CCO)c([N+](=O)[O-])c3nonc23)C1 (stereo not given) | 1 | 1 | 49* | -6 | 8 | 7 | 1
COc1ccc2c(c1)C(=O)N(c1ccccc1OC)C(=O)C2 | -1 | -17 | 69* | -3 | 8 | -2 | 38*
O=C1NC[C@H](CCCCN2CCN(CCc3ccccc3)C(=O)C2=O)N(Cc2ccccc2)C1=O | / | / | 1 | / | -4 | / | /
CCN(C(=O)COC(=O)CCCc1c[nH]c2ccccc12)c1c(N)n(Cc2ccccc2)c(=O)[nH]c1=O | / | / | 3 | / | 1 | / | /
O=c1cc(O)nc(SC23CC4CC(CC(C4)C2)C3)[nH]1 | 1 | 1 | -1 | -7 | 2 | 7 | /
CCN(N=O)c1ccc(C=C2C=Cc3ccccc32)cc1 | / | / | 69* | / | 15 | / | 7
Cn1nc(C(=O)Nc2sc3c(c2C#N)CCCC3)ccc1=O | -4 | 14 | 15 | -25 | 1 | 5 | /
CC1=C(C(=O)N2CCOCC2)CC(CC(=O)NC2CC2)C(=O)N1Cc1ccc(F)cc1 (stereo not given) | / | / | 19 | / | -1 | / | /
O=C(CN1C(=O)NC2(CCCCC2)C1=O)Nc1ccc(Cl)c(S(=O)(=O)N2CCOCC2)c1 | 5 | 2 | 7 | -6 | 1 | / | /
O=C(/C=C/CCc1ccc2c(c1)OCO2)N1CCCCC1 | 3 | 8 | 57* | -8 | 2 | / | 0
CC1(C(=O)NS(=O)(=O)c2ccc(C#N)cc2)CCN1C(=O)CCC1CCCC1 (stereo not given) | / | / | 18 | / | -1 | / | /
